The values below come from ChEMBL document CHEMBL2169846, “Design and synthesis of Pictet-Spengler condensation products that exhibit oncogenic-RAS synthetic lethality and induce non-apoptotic cell death” (Bioorg Med Chem Lett, 2012).

Activity calls are given as the source filed them. The rule behind the calls is not given here.

The EC50 is the concentration that produces a half-maximal response.

A short description of assay [1]: Cytotoxicity against human BJeLR cells expressing RAS G12V mutant after 48 hrs by alamar blue assay. It counts as functional, cell-based. To be noted: for CC50: read-out: LC50 (the source's name). Background: Alamar Blue is a resazurin reagent that responds to reducing activity.
Assay [2] has as its system RKO. Briefly: Cytotoxicity against human RKO cells at 20 ug/mL after 48 hrs by alamar blue assay. It counts as functional, cell-based. An outline of the steps: (§1)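 Each cell line exposed for 48 h to a 2-fold, 12-point dilution series beginning at 20 µg/mL. Viability by Alamar blue; LC50 derived from the curves.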
Assay [3] relates to HT1299. As to the kind of experiment: Cytotoxicity against human HT1299 cells at 20 ug/mL after 48 hrs by alamar blue assay. It counts as functional, cell-based. Summed up: as §1
Assay [4] has as its system MCF7. As to the kind of experiment: Cytotoxicity against human MCF7 cells at 20 ug/mL after 48 hrs by alamar blue assay. It is filed as functional, cell-based. Summed up: as §1
Assay [5] in a line: Cytotoxicity against human BJeH cells expressing wild type RAS after 48 hrs by alamar blue assay. It counts as functional, cell-based. The following applies: for CC50: read-out: LC50 (the source's name).
In assay [6] the test system is HT-1080. As to the kind of experiment: Cytotoxicity against human HT1080 cells at 20 ug/mL after 48 hrs by alamar blue assay. It counts as functional, cell-based. Summed up:
as §1

Assay [7] has as its system U2OS. Briefly: Cytotoxicity against human U2OS cells at 20 ug/mL after 48 hrs by alamar blue assay. It is filed as functional, cell-based.
The test system of assay [8] is E3 ubiquitin-protein ligase Mdm2 (Homo sapiens), Q00987 [C464A]. Briefly: Inhibition of Mdm2 C464A mutant at 20 ug/mL after 2 hrs by cell-based luciferase assay.
Assay [9] has as its target E3 ubiquitin-protein ligase Mdm2 (Homo sapiens) (UniProt Q00987). As to the kind of experiment: Inhibition of wild type Mdm2 at 20 ug/mL after 2 hrs by cell-based luciferase assay.
Assay [10] relates to BJeH. Briefly: Cytotoxicity against human BJeH cells expressing wild type RAS at 20 ug/mL after 48 hrs by alamar blue assay. It counts as functional, cell-based.
In assay [11] the test system is BJeLR. As to the kind of experiment: Cytotoxicity against human BJeLR cells expressing RAS G12V mutant at 20 ug/mL after 48 hrs by alamar blue assay. It counts as functional, cell-based.
For assay [12], the system named is U2OS. Briefly: Cytotoxicity against human U2OS cells after 48 hrs by alamar blue assay. It is filed as functional. The following applies: read-out: LC50 (the source's name).
Assay [13] has as its system RKO. As to the kind of experiment: Cytotoxicity against human RKO cells after 48 hrs by alamar blue assay. It is filed as functional. To be noted: read-out: LC50 (the source's name).
Assay [14] has as its system HT-1080. Briefly: Cytotoxicity against human HT1080 cells after 48 hrs by alamar blue assay. The following applies: HT-1080, 48 h, read-out: LC50 (the source's name). It counts as functional.
The nature of assay [15]: Cytotoxicity against human HT1299 cells after 48 hrs by alamar blue assay. It counts as functional. To be noted: HT1299, 48 h, read-out: LC50 (the source's name).

Sequence of E3 ubiquitin-protein ligase Mdm2 (Homo sapiens), Q00987 [C464A] (Q00987 whole entry C464A): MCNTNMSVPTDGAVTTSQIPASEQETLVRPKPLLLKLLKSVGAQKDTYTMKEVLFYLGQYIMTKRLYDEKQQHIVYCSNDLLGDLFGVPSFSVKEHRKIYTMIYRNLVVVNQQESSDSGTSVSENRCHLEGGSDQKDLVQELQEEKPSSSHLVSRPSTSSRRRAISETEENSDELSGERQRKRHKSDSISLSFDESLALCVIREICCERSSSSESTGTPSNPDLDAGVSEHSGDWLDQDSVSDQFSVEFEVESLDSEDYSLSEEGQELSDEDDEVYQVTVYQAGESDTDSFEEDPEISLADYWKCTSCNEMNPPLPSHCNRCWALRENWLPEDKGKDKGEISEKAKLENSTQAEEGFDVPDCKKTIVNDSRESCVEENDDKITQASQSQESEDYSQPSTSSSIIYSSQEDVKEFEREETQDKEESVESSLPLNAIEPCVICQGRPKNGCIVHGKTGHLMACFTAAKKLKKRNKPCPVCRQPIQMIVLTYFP
Sequence of E3 ubiquitin-protein ligase Mdm2 (Homo sapiens) (Q00987 whole entry, looked up): as the sequence (Q00987 whole entry C464A) above, with A464C counted along it

Take `COC(OC)c1nccc2c1[nH]c1ccccc12`: the CC50 in assay [1] was 7.8 µM; in [5], 82.6 µM. For the same molecule, the result in assay [2], in assay [3], in assay [4], in [6] and in assay [7] was inactive. The inhibition result in assay [8] and in [9] was “inactive” throughout.

Regarding `COC(=O)CC1c2[nH]c3ccccc3c2CCN1Cc1ccccc1` (centres undefined), the result in assay [10], in assay [2], in [3], in assay [4], in [6] and in assay [7] was inactive. In assay [1], the CC50 was 59.8 µM. Further, the inhibition entry in assay [8] and in assay [9] was “inactive” in each case.

Consider `COC(OC)C1NCCc2c1[nH]c1ccccc21` (centres undefined), for which the outcome in assay [10], in [2], in assay [3], in [4], in [6] and in [7] was inactive. Besides, in [1], the CC50 worked out at 81.3 µM. The inhibition result in [8] and in assay [9] was “inactive” in each case.

Turning to `CCCN1C(=O)C(CCC2NCCc3c2[nH]c2ccccc32)C(=O)N(CCC)C1=O` (centres undefined), the result in assay [11], in assay [10], in assay [2], in assay [3], in assay [4] and in assay [6] was inactive. Further, the outcome in assay [7] was inactive. Further, the inhibition result in assay [8] and in assay [9] was “inactive” throughout.

Regarding `CCOC(=O)C1c2[nH]c3ccccc3c2CCN1Cc1ccccc1` (centres undefined), the result in assay [11], in assay [10], in [2], in [3], in [4] and in assay [6] was inactive. Moreover, the result in assay [7] was inactive. Besides, the inhibition entry in [8] and in assay [9] was “inactive” in each case.

As for `CN1C(=O)C(CCC2NCCc3c2[nH]c2ccccc32)C(=O)N(C)C1=O` (centres undefined), the outcome in assay [11], in assay [10], in [2], in assay [3], in [4] and in assay [6] was inactive. Moreover, the outcome in assay [7] was inactive. In addition, the inhibition entry in [8] and in [9] was “inactive” each time.

In the case of `CN1C(=O)C(Cc2nccc3c2[nH]c2ccccc23)C(=O)N(C)C1=O`, the outcome in assay [11], in assay [10], in [2], in [3], in [4] and in assay [6] was inactive. In addition, in assay [7], the outcome was inactive. The inhibition result in assay [8] and in assay [9] was “inactive” throughout.

On to `CC(C)(C)OC(=O)N1CCc2c(n(C(=O)OC(C)(C)C)c3ccccc23)C1CCO` (centres undefined), for which the result in assay [11], in assay [10], in assay [3], in [4] and in assay [6] was inactive. Moreover, the CC50 in [12] and in assay [13] was 49.7 µM throughout. The inhibition result in assay [8] and in [9] was “inactive” each time.

Turning to `CCOC(=O)C1c2c(c3ccccc3n2C)CCN1C(=O)OC(C)(C)C` (centres undefined), the outcome in assay [11], in assay [10], in assay [2], in [3], in [4] and in [6] was inactive. The result in assay [7] was inactive. The inhibition result in [8] and in [9] was “inactive” throughout.

Turning to `CN1C(=O)C(Cc2nccc3c4ccccc4n(C(=O)OC(C)(C)C)c23)C(=O)N(C)C1=O`, the outcome in assay [11], in assay [10], in assay [2], in [3], in assay [4] and in assay [6] was inactive. Also, in [7], the result was inactive. The inhibition entry in [8] and in [9] was “inactive” throughout.

Regarding `CCCN1C(=O)C(CC(C)C2NCCc3c2[nH]c2ccccc32)C(=O)N(CCC)C1=O` (centres undefined), the outcome in [11], in assay [10], in assay [2], in assay [3], in [4] and in [6] was inactive. For the same molecule, the result in assay [7] was inactive. For the same molecule, the inhibition result in assay [8] and in assay [9] was “inactive” throughout.

With `CN1C(=O)C(c2nccc3c2[nH]c2ccccc23)C(=O)N(C)C1=O`, the result in assay [11], in assay [10], in assay [2], in [3], in assay [4] and in assay [6] was inactive. For the same molecule, the outcome in assay [7] was inactive. Moreover, the inhibition result in assay [8] and in assay [9] was “inactive” each time.

Regarding `CCOC(=O)C1c2c(c3ccccc3n2C(=O)OC(C)(C)C)CCN1C(=O)OC` (centres undefined), the result in assay [11], in assay [10], in assay [2], in [3], in assay [4] and in assay [6] was inactive. The result in assay [7] was inactive. The inhibition result in assay [8] and in assay [9] was “inactive” throughout.

As for `CCOC(=O)C(C)C1NCCc2c1[nH]c1ccccc21` (centres undefined), the values for the CC50 in assay [1] and in assay [5] were 31.6 µM and 73.5 µM, respectively. Besides, the outcome in assay [2], in assay [3], in assay [4], in assay [6] and in assay [7] was inactive. Also, the inhibition result in assay [8] and in [9] was “inactive” in each case.

Turning to `COC(=O)N1CCc2c(n(C(=O)OC(C)(C)C)c3ccccc23)C1C(OC)OC` (centres undefined), the result in assay [11], in [10], in assay [2], in assay [3], in [4] and in assay [6] was inactive. Moreover, the CC50 in [12] came out at 48.7 µM. The inhibition entry in [8] and in assay [9] was “inactive” each time.

Turning to `COc1ccc(N(C(=O)CCl)C(C(=O)NCCc2ccccc2)c2cccs2)cc1Cl` (centres undefined), the results for the EC50 in [1] and in assay [5] were 0.025 µM and 0.58 µM, respectively.

Take `CC(CC1C(=O)N(C)C(=O)N(C)C1=O)C1NCCc2c1n(C(=O)OC(C)(C)C)c1ccccc21` (centres undefined): the outcome in assay [10], in [2], in [3], in [4], in assay [6] and in [7] was inactive. In addition, the CC50 in assay [1] was 42.7 µM. In addition, the inhibition result in assay [8] and in assay [9] was “inactive” throughout.

Turning to `O=Cc1nccc2c1[nH]c1ccccc12`, the CC50 in assay [14] turned out to be 67.5 µM; in assay [1], 32.4 µM; in assay [15], 67.5 µM; in [13], 11.1 µM. Moreover, the outcome in assay [10], in assay [4] and in [7] was inactive. Also, the inhibition result in [8] and in [9] was “inactive” each time.

As to `CCOC(=O)C1c2[nH]c3ccccc3c2CCN1C(=O)OC` (centres undefined), the outcome in [11], in assay [10], in assay [2], in assay [3], in assay [4] and in assay [6] was inactive. Also, the result in assay [7] was inactive. The inhibition result in assay [8] and in assay [9] was “inactive” each time.
